STAT3 act = increases IL-6 driven STAT3 reporter signal; U3A cells, IL-6 STAT3-luciferase reporter, luminescence; 100% = signal with IL-6 EC80 alone; 0.91% of 190,000 active; AID 871; activation (% of control), % at 5.6 µM;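 active means activation above the screen-wide mean of compound activation plus 3 SD, cut at about 130% in these data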;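 further: 0% = background luminescence of wells with medium and substrate only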
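Material: STAT3-luciferase reporter U3A cells. Controls: IL-6-treated wells, 100% activation. Read-out: % activation versus median of IL-6-stimulated wells. Probe or stimulus: IL-6 stimulus at 33 ng/mL final. Timing: compound 1 h, then IL-6 6 h at 37 °C. Signal: reporter luminescence signal.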
STAT3 inh = reduces IL-6 driven STAT3 reporter signal. U3A cells, IL-6 STAT3-luciferase reporter, luminescence; host cell line lacks STAT1. inhibition, % at 5.5 µM. 0.89% of 190,000 active. AID 862;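 active means inhibition above the mean inhibition across all screened compounds plus 3 SD, cut at about 44% in these data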;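 further: 0% = DMSO only wells and 100% = 100 µM nifuroxazide control wells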
APP 5'UTR act = APP 5'UTR luciferase reporter activation. 1% of 190,000 active. activation, % at 2 µM. SH-SY5Y APP 5'UTR luciferase reporter, luminescence; zero percent = DMSO vehicle wells;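 active means activation above a set limit, based on mean plus 3 SD of controls, cut at about 140% in these data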
STAT1 act = activators of IFN-gamma induced STAT1 signaling; NIH 3T3 STAT1-luciferase reporter, luminescence; 100% = IFN-gamma alone, no compound; 2.6% of 200,000 active; AID 932; activation (% of control), % at 5.5 µM;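 active means activation above the screen-wide mean activation plus 3 SD, cut at about 130% in these data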;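 further: raw ratio to IFN-gamma control signal so 100% means no change and 0% no light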
STAT1 inh = inhibitors of IFN-gamma induced STAT1 signaling; NIH 3T3 STAT1-luciferase reporter, luminescence; inhibition, % at 5.5 µM; 0.35% of 200,000 active; AID 920;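 active means inhibition above a set limit, the mean inhibition across all tested compounds plus 3 SD, cut at about 34% in these data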;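 further: 0% = IFN-gamma with DMSO and 100% = IFN-gamma with 300 µM nifuroxazide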
NF-kB expr up = NF-kB expression increase, human neuronal cells. NF-kB reporter expression; active compounds read high. 1.6% of 190,000 active. AID 1239. fold change at 12.5 µM; in the data active means fold change above about 3.3
Starred values were filed as active, the others as inactive; . = not tested or not shown. In the library only some 4.9% were active in any assay of this set; here they are far more common.

SMILES	STAT3 act	STAT3 inh	APP 5'UTR act	STAT1 act	STAT1 inh	NF-kB expr up
CCc1ccc(NC(=O)c2cnc3n(c2=O)CCS3)cc1	118	-17	40	131*	-34	2.8
Cc1cc(C(=O)CSc2ncccn2)c(C)n1Cc1ccco1	70	41	141*	86	15	4.3*
COc1ccc(/C=C2/C(=O)N(c3nc4ccccc4s3)N=C2CSc2ccc(Cl)cc2)cc1	112	-10	12	106	-6	1.2
CSc1nsc(/C=C/Nc2ccc(C)c(C)c2)c1C#N	97	7	4	97	2	1.2
c1ccc2c(c1)Cn1nnnc1-2	104	0	1	86	16	0.92
Cc1ccc(NC(=O)c2ccco2)c([N+](=O)[O-])c1	100	5	39	139*	-45	.
N#Cc1ncc(-c2ccc3c(c2)OCCOCCOCCOCCOCCO3)nc1C#N	94	10	-21	87	14	6.7*
C=CCNC(=O)COc1ccc(Br)cc1Cl	94	12	39	132*	-35	2.3
COC(=O)C1=C(C)NC(C)=C(C(=O)OC)C1c1ccc(N(C)C)cc1	95	15	-17	89	12	3.7*
Cc1ccc(CNC(=O)c2nn(C)c(C)c2[N+](=O)[O-])cc1	93	10	4	100	-1	1.1
CCC(=O)N1CCN(c2nc3ccccc3s2)CC1	92	11	51	129*	-32	1.8
CCN(CC)c1ccc(NC(=O)c2cccnc2)c(C)c1	96	10	-9	101	-1	1.1
COc1ccc(C2=Nn3c(nnc3-c3ccccc3)SC2)cc1OC	134*	-44	-4	98	2	0.88
S=c1[nH]ncn1/N=C/c1ccccn1	95	11	0	99	1	1.2
CCOC(=O)C1CCN(C(=S)Nc2ccc(CC)cc2)CC1	105	-4	27	100	-1	1.3
Cn1c(-c2sc(=S)n(-c3ccccc3)c2N)nc2ccccc21	133*	-38	-2	103	-3	1.5
Cc1ccc(NC(=O)c2cc(C)n(-c3ccccc3)c2C)cc1	24	88*	52	65	39*	0.33
COc1cccc(C(=O)C2CCCN(C(=O)CCC3=NNC(=O)CC3)C2)c1 (stereo not given)	100	2	-8	109	-12	1.2
Nn1c(-c2cccs2)nc2sc3c(c2c1=O)CCCC3	128	-28	156*	142*	-45	3.9*
O=c1c([N+](=O)[O-])cccn1Cc1cccc(Cl)c1	93	11	-2	104	-7	2
Cc1ccccc1C(=O)NNC(=O)c1ccoc1C	101	0	9	96	5	1.3
O=C(Nc1ccc(-c2cn3ccsc3n2)cc1)C1CC1	84	23	83	111	-12	3.2
CC(=O)Oc1ccc(NC(=O)CSc2ccccc2)cc1	108	-7	-1	106	-7	4.2*
Cc1ccc(-c2cc3nc(C)cc(C)n3n2)cc1	152*	-51	171*	134*	-37	5.1*
O=C(COc1ncnc2ccccc12)c1ccc2c(c1)OCCO2	91	13	171*	142*	-45	3.8*
SMILES	STAT3 act	STAT3 inh	APP 5'UTR act	STAT1 act	STAT1 inh	NF-kB expr up
COCC(=O)Nc1cc(C(=O)NCCc2ccccc2)ccc1Cl	96	8	74	145*	-49	1.8
COC(=O)C1C(=O)c2c([nH]c(C(=O)OC3CCCC3)c2C)CC1C (stereo not given)	108	-9	109	144*	-57	3.4*
Cc1nc2ccccn2c1C(=O)Nc1ccc(Cl)cc1	91	10	35	140*	-43	2.2
Cc1ccc2nc(SCC(=O)N3CCOCC3)[nH]c2c1	102	3	80	132*	-35	2.6
Cc1ccc(-c2csc(NC(=O)/C=C/c3ccco3)c2C(=O)O)cc1	98	11	63	138*	-41	1.7
CC1(C(=O)NCCCN2CCOCC2)Oc2cccnc2NC1=O (stereo not given)	97	8	23	94	5	1.2
N/C(=N\OC(=O)/C=C/c1ccccc1Cl)c1ccccn1	43	69*	124	59	43*	4.1*
Cc1ccccc1C(=O)O/N=C(\N)c1ccncc1	99	6	37	133*	-37	1.9
O=C(NCc1ccco1)c1sc2cc(F)ccc2c1Cl	82	24	22	111	-7	1.7
CCOc1ccc(C(=O)N/N=C/c2ccccc2[N+](=O)[O-])cc1	95	10	140*	134*	-38	2
COC(=O)CC(c1ccc(OC)c(OC)c1)c1ccc(OC)c(OC)c1	98	7	14	97	0	1.1
CCOc1ccc(C(=O)/C=C/c2ccc(SC)cc2)cc1	105	-1	4	101	-1	0.99
O=C(NCCc1ccccn1)C1CCN(S(=O)(=O)c2ccc3ccccc3c2)CC1	103	-2	-3	103	-5	0.99
COc1ccc(S(=O)(=O)NNC(N)=S)cc1	86	19	-44	93	6	1.2
Cc1cc2ncc(-c3cccc(Cl)c3)cn2n1	122	-24	49	129*	-32	1.9
C=CCc1cccc(C=Nc2cccn3cc(-c4ccccc4)nc23)c1O	102	-2	53	132*	-35	1.4
CCOC(=O)CNC(=O)CSc1nnc(NC(=O)c2ccc(C)cc2)s1	39	72*	37	44	59*	2.8
CCOc1ccc(-n2nnnc2-c2nc3ccccc3s2)cc1	95	4	123	140*	-45	1.3
O=C(O)c1ccc(Cl)c(S(=O)(=O)Nc2ccc3cn[nH]c3c2)c1	135*	-33	-1	94	5	1.1
CN(C)c1ccc(-c2noc(-c3ccccc3O)n2)cc1	68	40	144*	97	3	1.5
COC(=O)CCCn1c(C)cc(C(=O)CCl)c1C	93	14	-15	86	14	3.6*
CCOc1ccc(NC(=O)Cc2ccccc2)c([N+](=O)[O-])c1	86	20	-1	100	0	1.6
COc1ccc(C(=O)NC2(C(F)(F)F)NC(=O)N(CCCc3ccccc3)C2=O)cc1OC (stereo not given)	94	8	-11	95	5	0.93
Brc1ccc(-c2csc(N3CCc4ccccc4C3)n2)cc1	108	-4	4	101	-1	1.1
O=C(Nc1ccc(N2CCCCC2)cc1)c1ccc2c(c1)OCCO2	75	33	135*	133*	-36	3.8*
CN1CCN(C(=O)c2ccc(CS(=O)(=O)c3c(Cl)cccc3Cl)o2)CC1	102	3	-3	106	-7	0.96
CCOc1ccccc1NC(=O)CCn1cccc1	97	12	22	102	-4	1.2
COc1ccc(Nc2nc(-c3c(C)nc4ncccn34)cs2)cc1	94	13	-94	73	29	1
COc1ccc(OC)c(C(C)NC(=O)Nc2cccc(C(C)=O)c2)c1 (stereo not given)	109	2	8	105	-6	1.3
Cc1ccc(-c2cc(C(=O)NCCN3CCOCC3)no2)cc1	98	6	22	100	0	1.1

Screening results deposited in PubChem BioAssay by several laboratories.
